IDE inh: inhibits human insulin-degrading enzyme in HEK cells | P14735 | 320,000 tested, 0.41% active | inhibition, % at 5.59 µM | FAbetaB cleavage, fluorescence polarization;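 active = percent inhibition above the average of all tested compounds plus 3 SD, set per screening campaign, cut at about 16% in these data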;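 note: IDE supplied by intact live HEK cells; FP after avidin binding of uncleaved biotin substrate so inhibition keeps polarization high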
TPT1 inhibitor: inhibitors of Candida albicans tRNA 2'-phosphotransferase TPT1; 300,000 tested, 0.81% active; recombinant caTPT1, FP RNA substrate dephosphorylation; inhibition, % at 5 µM; AID 1962;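 active = inhibition above the mean of all tested compounds plus 3 SD, set per screening campaign, cut at about 24% in these data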
IDE act: IDE (human) activation, cell-based | HEK cells, FAbeta-B cleavage, fluorescence polarization; 0% vehicle, 100% cell-free pure enzyme wells | P14735 | activation, % at 5.96 µM | 340,000 tested, 0.073% active;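 active = activation above the mean of all tested compounds plus 3 SD, set per screening campaign, cut at about 17% in these data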
CSN deneddyl inh: blocks human CSN-mediated cullin deneddylation; Purified CSN, SCF-Nedd8-OG deneddylation, fluorescence polarization; inhibition, % at 12.5 µM; 360,000 tested, 0.38% active;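 active = pattern-corrected inhibition above about 35%, with an unprinted fluorescence ratio check between 0.5 and 1.5, limit read from the data, passing the limit was not always enough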
Target sequence (Q92905 whole entry, looked up, one chain of several): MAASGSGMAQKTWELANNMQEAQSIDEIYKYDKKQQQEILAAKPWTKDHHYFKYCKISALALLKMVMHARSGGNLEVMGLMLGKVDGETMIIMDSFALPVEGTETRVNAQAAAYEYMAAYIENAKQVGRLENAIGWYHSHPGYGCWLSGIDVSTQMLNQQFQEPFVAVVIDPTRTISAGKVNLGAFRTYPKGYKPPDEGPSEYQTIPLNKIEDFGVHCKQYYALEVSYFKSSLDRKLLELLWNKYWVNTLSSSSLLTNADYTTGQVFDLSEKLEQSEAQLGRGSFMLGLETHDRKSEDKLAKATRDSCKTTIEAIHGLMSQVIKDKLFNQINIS
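Schedule: reaction 90 min, room temperature / Assay system: HEK293T-derived human Csn5 enzyme / Input: Csn5 at 0.24 nM final / Measure: inhibition of Csn5 cleavage, % / Control set: substrate-only high control, full reaction low control / Technique: fluorescence polarization of the substrate / Buffer or medium: Tris/NaCl/DTT buffer, pH 7.5 / Reagent: SCFSkp2-Nedd8OG substrate at 10 nM final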
TbMetRS inhib: blocks T. brucei methionyl-tRNA synthetase activity. 360,000 tested, 0.4% active. inhibition, % at 11.9 µM. purified T. brucei MetRS, ATP depletion, Kinase-Glo luminescence;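 active = inhibition above a per-plate cutoff of the control wells' mean inhibition plus 3 SD, cut at about 5.5% in these data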
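Material – parasite MetRS enzyme · Medium – HEPES-MgCl2-KCl buffer plus DTT, spermine, BSA, pyrophosphatase · Reagent – ATP, methionine and E. coli bulk tRNA substrates · Times – 15 min enzyme-compound preincubation, 2 h reaction, 10 min detection, 25 °C · Measured by – luminescence of leftover ATP · Evaluation – percent inhibition relative to median high and low control wells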
HNF4A DNA FP: change in binding of human HNF4 alpha to DNA; activity change, % at 10 µM; HNF4a-FITC DNA binding, fluorescence polarization, 1 h; 360,000 tested, 0.3% active; in the data active = activity change above about 30%, passing the limit was not always enough
Tb MetRS conf: Trypanosoma brucei MetRS inhibition confirmed | shares compounds with TbMetRS inhib | T. brucei MetRS enzyme, luminescence (ATP depletion) | inhibition, % at 11.9 µM | 1,400 tested, 93% active | AID 624412; in the data active = inhibition above about 7%
Jurkat cytotox: Jurkat T cell cytotoxicity for MetRS hits; shares compounds with TbMetRS inhib; Jurkat cells viability, ATP luminescence; inhibition, % at 8.3 µM; 1,400 tested, 12% active; in the data active = inhibition above about 15%
Tb MetRS inh FP: inhibits T. brucei methionyl tRNA synthetase in orthogonal FP test; purified T. brucei MetRS, fluorescence polarization; AID 651607; inhibition, % at 11.9 µM; shares compounds with TbMetRS inhib; 1,400 tested, 44% active; in the data active = inhibition above about 17%
CSN5 deneddyl: Csn5 (human) deneddylation inhibition, single-concentration validation; shares compounds with CSN deneddyl inh; Csn5 deneddylation of SCF-Nedd8OG, fluorescence polarization, 90 min; inhibition, % at 16.6 µM; 540 tested, 62% active; AID 720654; in the data active = inhibition above about 50%
MMP2 cntr CSN: blocks human MMP-2 in a CSN deneddylation counter-screen | shares compounds with CSN deneddyl inh | recombinant MMP-2, FRET substrate fluorescence, 60 min | inhibition, % at 16.6 µM | 540 tested, 33% active | AID 720655;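 active = corrected plate-normalized z-score of 5 or more, or -5 or less, or inhibition of 15% or more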
Thrombin cntr: counter-screen for CSN deneddylation inhibitors: bovine thrombin inhibition; shares compounds with CSN deneddyl inh; bovine thrombin cleavage of Ub4-pepOG, fluorescence polarization; inhibition, % at 16.6 µM; 540 tested, 49% active;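 active = inhibition at or above a set limit, with a fluorescence interference ratio between 0.5 and a set maximum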
A number is an active result; ! = repeats disagree. In the library only some 1.7% were active in any assay of this set; here they are far more common.

How did O=C1Nc2ccccc2C1Cc1nc2ccccc2c(=O)n1-c1ccccc1 (centres undefined) do in these assays?
IDE inh: inactive; TPT1 inhibitor: inactive; IDE act: inactive; CSN deneddyl inh: inactive; TbMetRS inhib: 9.1; HNF4A DNA FP: inactive; Tb MetRS conf: 6.2; Jurkat cytotox: inactive; Tb MetRS inh FP: inactive

Results for CN(C)Cc1c[nH]c2ccc([N+](=O)[O-])cc12 ?
IDE act: inactive; CSN deneddyl inh: inactive; TbMetRS inhib: inactive; HNF4A DNA FP: inactive

Results for Cc1ccc2nc3c(cc2c1)CC1(C(=O)N(C)C(=O)N(C)C1=O)C1CCCCN31 (centres undefined) ?
IDE inh: inactive; TPT1 inhibitor: inactive; IDE act: inactive; CSN deneddyl inh: inactive; TbMetRS inhib: inactive; HNF4A DNA FP: inactive

Results for Nc1c(C(=O)NC2CCCC2)c2nc3ccccc3nc2n1CC1CCCO1 (centres undefined) ?
IDE inh: inactive; TPT1 inhibitor: inactive; IDE act: inactive; CSN deneddyl inh: 46; TbMetRS inhib: 7.5; HNF4A DNA FP: inactive; Tb MetRS conf: inactive; Jurkat cytotox: inactive; Tb MetRS inh FP: inactive

What do the screens show for `CN1C(=O)C(Cc2nc3ccccc3c(=O)n2-c2ccccc2)c2ccccc21` (centres undefined)?
IDE inh: inactive; TPT1 inhibitor: inactive; IDE act: inactive; CSN deneddyl inh: inactive; TbMetRS inhib: inactive; HNF4A DNA FP: inactive

How did N#Cc1cn(C2OC(CO)C(O)C2O)c2ncnc(N)c12 (centres undefined) do in these assays?
IDE act: inactive; CSN deneddyl inh: inactive; TbMetRS inhib: inactive; HNF4A DNA FP: inactive

Results for O=c1[nH]c2ccccc2n1C1CCN(C(CCc2ccccc2)c2nnnn2C2CCCCC2)CC1 (centres undefined) ?
CSN deneddyl inh: inactive; TbMetRS inhib: inactive; HNF4A DNA FP: inactive

Results for Cc1ccc2nc3c(cc2c1)CC1(C(=O)N(C)C(=O)N(C)C1=O)C1COCCN31 (centres undefined) ?
IDE inh: inactive; TPT1 inhibitor: inactive; IDE act: inactive; CSN deneddyl inh: inactive; TbMetRS inhib: 7.1; HNF4A DNA FP: inactive; Tb MetRS conf: inactive; Jurkat cytotox: inactive; Tb MetRS inh FP: inactive

How did CN(C)Cc1c[nH]c2cc([N+](=O)[O-])ccc12 do in these assays?
IDE act: inactive; CSN deneddyl inh: inactive; TbMetRS inhib: 6.7; HNF4A DNA FP: inactive; Tb MetRS conf: 30; Jurkat cytotox: inactive; Tb MetRS inh FP: inactive

How did O=C(NC(=O)N1CCC2(CC1)OCCO2)c1ccc(Cl)cc1 do in these assays?
IDE inh: inactive; TPT1 inhibitor: inactive; IDE act: inactive; CSN deneddyl inh: inactive; TbMetRS inhib: inactive; HNF4A DNA FP: inactive

What do the screens show for `Cc1nn(CCC#N)c2c1P(=S)(N1CCCC1)OC(c1ccc(F)cc1)=N2` (centres undefined)?
IDE inh: inactive; TPT1 inhibitor: inactive; IDE act: inactive; CSN deneddyl inh: inactive; TbMetRS inhib: inactive; HNF4A DNA FP: inactive

How did Cc1nc2c(=O)n(C)c(=O)nc-2n(C)n1 do in these assays?
IDE inh: inactive; TPT1 inhibitor: inactive; IDE act: inactive; CSN deneddyl inh: 63; TbMetRS inhib: 30; HNF4A DNA FP: 78; Tb MetRS conf: 22; Jurkat cytotox: 91; Tb MetRS inh FP: inactive; CSN5 deneddyl: inactive; MMP2 cntr CSN: inactive; Thrombin cntr: inactive

Results for CSc1ccc(C(=O)C2CCCN(Cc3cc4ccccc4[nH]3)C2)cc1 (centres undefined) ?
IDE inh: inactive; TPT1 inhibitor: inactive; IDE act: inactive; CSN deneddyl inh: inactive; TbMetRS inhib: 7.1; HNF4A DNA FP: inactive; Tb MetRS conf: 15; Jurkat cytotox: inactive; Tb MetRS inh FP: inactive

Results for Clc1ccc(COC(Cn2ccnc2)c2ccc(Cl)cc2Cl)cc1 (centres undefined) ?
IDE inh: inactive; TPT1 inhibitor: inactive; IDE act: inactive; CSN deneddyl inh: inactive; TbMetRS inhib: 6.1; HNF4A DNA FP: inactive; Tb MetRS conf: 20; Jurkat cytotox: inactive; Tb MetRS inh FP: inactive

How did Clc1ccc(C(c2ccc(Cl)cc2)n2cc[n+](CC(OCc3ccc(Cl)cc3Cl)c3ccc(Cl)cc3Cl)c2)cc1 (centres undefined) do in these assays?
IDE inh: inactive; TPT1 inhibitor: inactive; IDE act: 19; CSN deneddyl inh: inactive; TbMetRS inhib: 8.7; HNF4A DNA FP: inactive; Tb MetRS conf: 13; Jurkat cytotox: 82; Tb MetRS inh FP: 178

What do the screens show for `c1ccc(-c2ccc(CN3Cc4ccccc4-n4nncc4C3)cc2)cc1`?
CSN deneddyl inh: inactive; TbMetRS inhib: inactive; HNF4A DNA FP: inactive

What do the screens show for `COc1ccc(-n2nnnc2C(CCSC)N2CCC3(CC2)C(=O)NCN3c2ccccc2)cc1` (centres undefined)?
CSN deneddyl inh: inactive; TbMetRS inhib: inactive; HNF4A DNA FP: inactive

Results for NC(=O)c1cn(C2OC(CO)C(O)C2O)c2ncnc(N)c12 (centres undefined) ?
IDE inh: inactive; TPT1 inhibitor: inactive; IDE act: inactive; CSN deneddyl inh: inactive; TbMetRS inhib: 5.9!; HNF4A DNA FP: inactive; Tb MetRS conf: 12; Jurkat cytotox: 97; Tb MetRS inh FP: inactive

How did COC(=O)C1=C(c2c(C)noc2C)C[C@@H]2CC[C@H]1N2C(=O)NCC1CC1 do in these assays?
IDE inh: inactive; IDE act: inactive; CSN deneddyl inh: inactive; TbMetRS inhib: inactive; HNF4A DNA FP: inactive

What do the screens show for `CCN(CC)C(=O)c1ccc(NC(=O)c2ccc(-n3cncn3)c([N+](=O)[O-])c2)cc1`?
IDE inh: inactive; TPT1 inhibitor: inactive; IDE act: inactive; CSN deneddyl inh: inactive; TbMetRS inhib: 8.0; HNF4A DNA FP: inactive; Tb MetRS conf: 43; Jurkat cytotox: inactive; Tb MetRS inh FP: 26

Screening results (PubChem)
